A short description of data set [1]: Cytotoxicity against human C8166 cells by MTT assay. The format is cell-based. A digest of the protocol: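 MTT read-out of C8166 cell viability, run in parallel with the anti-HIV-1 cytopathic-effect assay. AZT served as positive control, and CC50 was derived.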
A general note: Formazan colour is commonly taken as a measure of viable cells.

Data set [2] relates to Human immunodeficiency virus 1. Nature of the data set: Antiviral activity against HIV1 3B in human C8166 cells assessed as inhibition of virus-induced cytopathogenicity. The format is functional, organism-based. The conditions noted are these: Human immunodeficiency virus 1, 3B. A digest of the protocol: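 HIV-1 cytopathic-effect inhibition in C8166 cells, run in parallel with the cytotoxicity test. AZT served as positive control, and EC50 was the read-out.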
A general note: Protection from cytopathic effect is a common read-out in antiviral testing.

Data set [3] can be described thus: Selectivity index, ratio of CC50 for human C8166 cells to EC50 for HIV1 3B. The format is toxicity, cell-based. The conditions noted are these: read-out: Ratio CC50/EC50.

In data set [1], `COc1cc2c(c(OC)c1OC)-c1c(cc3c(c1OC)OCO3)[C@H](OC(=O)c1ccccc1)[C@H](C)[C@](C)(O)[C@H]2OC(=O)c1ccccc1` returned a CC50 greater than 200 µM. For the same compound, the EC50 in data set [2] was found to be 22.9 µM. For the same compound, the selectivity ratio in data set [3] was greater than 8.7.

The compound `COc1cc2c(c(OC)c1OC)-c1c(cc3c(c1OC)OCO3)[C@H](OC(=O)c1ccccc1)[C@H](C)[C@](C)(O)[C@H]2OC(=O)/C=C/c1ccccc1` gave a CC50 in data set [1] greater than 200 µM. Further, in data set [2], the EC50 amounted to 51.4 µM. Further, the selectivity ratio in data set [3] is greater than 3.9.

On to `COc1cc(C[C@@H](C)[C@@H](C)Cc2ccc(OC)c(OC)c2)ccc1O`, for which the midpoint of cytotoxicity in data set [1], the CC50, lay at 17.2 µM. In data set [2], the 50% effective concentration (EC50) stood at 2.9 µM. Besides, the selectivity ratio in data set [3] stood at 5.8.

`C/C=C(\C)C(=O)O[C@H]1c2cc(OC)c(OC)c(OC)c2-c2c(cc3c(c2OC)OCO3)[C@H](OC(=O)c2ccccc2)[C@H](C)[C@H]1C` came in with a CC50 in data set [1] of 78.2 µM. For the same compound, the EC50 in data set [2] worked out at 15.4 µM. Moreover, the selectivity ratio in data set [3] came to 5.1.

Compound `C/C=C(\C)C(=O)O[C@H]1c2cc(OC)c(OC)c(OC)c2-c2c(cc3c(c2OC)OCO3)[C@H](OC(=O)/C=C/c2ccccc2)[C@H](C)[C@]1(C)O` yielded a CC50 in data set [1] greater than 200 µM. The EC50 in data set [2] came out at 7.9 µM. Also, the selectivity ratio in data set [3] is greater than 25.2.

With `COc1ccc([C@@H]2O[C@H](c3ccc4c(c3)OCO4)[C@@H](C)[C@@H]2C)cc1O`, in data set [1], it took 19.9 µM to reach half-maximal cytotoxicity (CC50). For the same compound, the EC50 in data set [2] came out at 6.8 µM. In addition, the selectivity ratio in data set [3] worked out at 2.9.

Regarding `COc1ccc([C@H]2O[C@H](c3ccc4c(c3)OCO4)[C@@H](C)[C@H]2C)cc1OC`, it took 104 µM to reach half-maximal cytotoxicity in data set [1] (CC50). Besides, in data set [2], the EC50 came to 15.5 µM. Moreover, in data set [3], the selectivity ratio is 6.7.

For `CCCCCC(=O)O[C@H]1c2cc3c(c(OC)c2-c2c(cc(OC)c(OC)c2OC)[C@H](OC(=O)c2ccccc2)[C@@](C)(O)[C@H]1C)OCO3`, the CC50 in data set [1] worked out at 119 µM. Further, the EC50 in data set [2] was 28.7 µM. For the same compound, the selectivity ratio in data set [3] was 4.1.

With `COc1cc2c(c(OC)c1OC)-c1c(cc3c(c1OC)OCO3)C(=O)[C@@H](C)[C@@H](C)C2`, the CC50 in data set [1] is greater than 200 µM. Besides, in data set [2], the EC50 came out at 20.4 µM. Besides, in data set [3], the selectivity ratio is greater than 9.8.

In data set [1], `COc1cc2c(cc1O)C[C@@H](C)[C@@H](C)[C@@H]2c1ccc(OC)c(OC)c1` showed a CC50 of 30 µM. Also, the EC50 in data set [2] came to 4.5 µM. Moreover, in data set [3], the selectivity ratio was determined as 6.7.

Take `COc1ccc([C@H]2O[C@@H](c3ccc(OC)c(OC)c3)[C@H](C)[C@@H]2C)cc1OC` [GALGRAVIN]: the 50% cytotoxic concentration (CC50) in data set [1] is 43.4 µM. For the same compound, the concentration giving a half-maximal response (EC50) in data set [2] came out at 7.7 µM. For the same compound, the selectivity ratio in data set [3] is 5.6.

As to `C/C=C(/C)C(=O)O[C@H]1c2cc(OC)c(OC)c(OC)c2-c2c(cc3c(c2OC)OCO3)[C@H](OC(C)=O)[C@H](C)[C@@H]1C` [INTERIOTHERIN C], the CC50 in data set [1] is greater than 200 µM. Also, the EC50 in data set [2] worked out at 9.9 µM. Moreover, the selectivity ratio in data set [3] was greater than 20.2.

In the case of `COc1cc2c(c(OC)c1OC)-c1c(cc3c(c1OC)OCO3)[C@H](OC(C)=O)[C@H](C)[C@H](C)C2` [KADSURIN], in data set [1], the cytotoxic concentration (CC50) is greater than 200 µM. Further, in data set [2], the half-maximal effective concentration (EC50) amounted to 79.1 µM. In addition, the selectivity ratio in data set [3] is greater than 2.5.

In data set [1], `COc1cc(C[C@@H](C)[C@@H](C)Cc2ccc(O)c(OC)c2)ccc1O` [MESODIHYDROGUAIARETIC ACID] gave a cytotoxic concentration (CC50) of 24.9 µM. For the same compound, in data set [2], the EC50 worked out at 4 µM. The selectivity ratio in data set [3] is 6.2.

The compound `C/C=C(\C)C(=O)Oc1c(OC)c(OC)cc2c1-c1c(cc(OC)c(OC)c1OC)[C@H](O)[C@H](C)[C@H](C)C2` [METHYL SCHISANTHERIN F] yielded a CC50 in data set [1] greater than 200 µM. In addition, the EC50 in data set [2] turned out to be 15.7 µM. For the same compound, the selectivity ratio in data set [3] was greater than 12.7.

On to `COc1ccc(C[C@@H](C)[C@@H](C)Cc2ccc(OC)c(OC)c2)cc1OC` [TERAMEPROCOL], for which the CC50 in data set [1] amounted to 28.8 µM. The EC50 in data set [2] was found to be 14.8 µM. Further, the selectivity ratio in data set [3] is 2.

Compound `CC[C@H](C)C(=O)Oc1c(OC)c(OC)cc2c1-c1c(cc(OC)c(OC)c1OC)[C@H](O)[C@H](C)[C@H](C)C2` [TIEGUSANIN A] registered a CC50 in data set [1] greater than 200 µM. Also, the EC50 in data set [2] came to 29.8 µM. Also, the selectivity ratio in data set [3] is greater than 6.7.

Regarding `COc1cc2c(c(OC)c1OC)-c1c(cc(OC)c(OC)c1OC(=O)c1ccccc1)[C@H](O)[C@H](C)[C@H](C)C2` [TIEGUSANIN C], in data set [1], the CC50 was greater than 200 µM. In addition, in data set [2], the concentration giving a half-maximal response (EC50) came out at 18.5 µM. In addition, the selectivity ratio in data set [3] was greater than 10.8.

In data set [1], `COc1c(O)cc2c(c1OC)-c1c(cc3c(c1OC)OCO3)C[C@@H](C)[C@@H](C)[C@H]2OC(=O)/C=C/c1ccccc1` [TIEGUSANIN L] showed a CC50 of 74.1 µM. The EC50 in data set [2] was 7.3 µM. Also, the selectivity ratio in data set [3] is 10.2.

`COc1ccc(CC(C)C(C)Cc2cc(OC)c(OC)c(OC)c2)cc1OC` (stereo not drawn) [TIEGUSANIN N] gave a 50% cytotoxic concentration (CC50) in data set [1] of 24.5 µM. In addition, the EC50 in data set [2] turned out to be 9.4 µM. Further, the selectivity ratio in data set [3] stood at 2.6.

As to `Cc1cn([C@H]2C[C@H](N=[N+]=[N-])[C@@H](CO)O2)c(=O)[nH]c1=O` [ZIDOVUDINE], the CC50 in data set [1] is greater than 1000 µM. The half-maximal effective concentration (EC50) in data set [2] came to 0.00195 µM. In addition, in data set [3], the selectivity ratio is greater than 500000.

Usually CC50 stands for the concentration giving 50% cytotoxicity. A lower CC50 goes with harm at low concentration. Broadly, the EC50 is the midpoint of the concentration-response curve.

(Values after ChEMBL document CHEMBL1153019, “Lignans with anti-HIV activity from Schisandra propinqua var. sinensis” (J Nat Prod, 2009).)
